HCV NS3 hel inh: HCV NS3 helicase inhibition; NS3 helicase DNA unwinding, Cy5 molecular beacon fluorescence; AID 1800; inhibition, % at 10.9 µM; 290,000 compounds, 0.56% hits;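 active = inhibition above the mean of all tested compounds plus 3 SD, set per campaign, cut at about 35% in these data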
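Test system: hepatitis C virus NS3 helicase domain fragment enzyme. Also added: annealed dual-labelled DNA beacon duplex, ATP-started. Timing: 60 min unwinding reaction at 25 °C after ATP addition. Technique: Cy5 fluorescence. Measure: % inhibition of unwinding.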
VIM-2 inhibitor: inhibitors of Pseudomonas aeruginosa VIM-2 metallo-beta-lactamase. purified VIM-2, nitrocefin hydrolysis, epi-absorbance fluorescence. inhibition, % at 5.6 µM. 290,000 compounds, 0.89% hits;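 active = inhibition above the mean of all tested compounds plus 3 SD, cutoff set per screening run, cut at about 7.5% in these data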;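 also: red hydrolysis product quenches plate fluorescence so inhibitors raise well fluorescence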
FID counter: counter-screen for HCV NS3 helicase inhibitors: DNA intercalator displacement | 290,000 compounds, 0.17% hits | inhibition, % at 7.9 µM | DNA fluorescent intercalator displacement, fluorescence | AID 1845; in the data active = inhibition above about 37%;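 also: higher means more ethidium bromide displaced from hairpin DNA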
IMP-1 inh: inhibitors of Pseudomonas aeruginosa IMP-1 metallo-beta-lactamase; purified IMP-1, nitrocefin hydrolysis, epi-absorbance fluorescence; inhibition, % at 5.6 µM; 290,000 compounds, 0.45% hits;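 active = inhibition above the mean plus 3 SD of all compounds in the same screening run, cut at about 4.5% in these data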
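Test system: recombinant IMP-1 enzyme, purified / Medium: HEPES buffer pH 7.1 with ZnSO4 and Brij 35 / Doses: single dose, 5.6 µM / Times: 25 °C, 15 min preincubation, 25 min reaction / Detection: Epi-absorbance via hydrolysed-nitrocefin quenching of white-plate fluorescence, 480/530 nm, EDTA stop / Evaluation: percent inhibition from optical density relative to buffer-blank wells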
Large screens that a line does not name were inactive. This is a sample that favours compounds with a hit; in the whole collection about 1.9% have one here.

COc1ccccc1/C=c1\sc2nc(-c3ccco3)nn2c1=O	none
CCCCCc1ccc(OCCOCCn2c[n+](C)c3ccccc32)c(CCCCC)c1	FID counter 37.1
COc1ccc(-n2c(SCC(=O)Nc3cc(C(=O)O)ccc3C)nc3ccccc3c2=O)cc1Cl	none
COc1ccc(CCNc2oc(-c3ccc(OC)c(OC)c3)nc2C#N)cc1	none
O=C1COc2ccc(C(=O)CSc3nnc(Cc4cccs4)n3-c3ccccc3)cc2N1	none
O=C(CN1C(=O)S/C(=C\c2ccc(-c3cc(C(=O)O)ccc3Cl)o2)C1=O)Nc1ccc2c(c1)OCO2	IMP-1 inh 16.8
O=C1N=C(N2CCCCC2)S/C1=C\c1ccc(Br)cc1	IMP-1 inh 4.7
O=c1oc2ccccc2c2c1ncn2CCN1CCOCC1	none
Cc1cccc(Nc2ncnc3onc(-c4cccc(Cl)c4)c23)c1C	none
CSc1nc2[nH]c3c(c2c2ncnn12)CCCC3	VIM-2 inhibitor 11.3
CCN1CCN(CC(=O)N2N=C(c3ccc(OC)cc3)CC2c2ccc(OC)cc2)C(=O)C1=O (configuration not stated)	none
O=C(CN1C(=O)/C(=C/c2ccccc2F)SC1=S)NC1C=CS(=O)(=O)C1 (configuration not stated)	IMP-1 inh 7.0
COc1ccc(NC(=O)C(CC(=O)O)Cc2ccccc2)cc1 (configuration not stated)	none
Fc1ccc(C2CC(c3ccco3)=NN2c2ccccc2)cc1 (configuration not stated)	none
CC1CCN(CCCNC(=O)CN2C(=O)CSc3ccc(S(=O)(=O)N4CCC(C)CC4)cc32)CC1	FID counter 45.3
CCCCCc1ccc(OCCC[n+]2ccccc2)c(CCCCC)c1	FID counter 44.5
Cn1cc(/C=C2/SC(=O)N(CC(=O)Nc3ccc4c(c3)OCO4)C2=O)c2ccccc21	none
NS(=O)(=O)c1cccc(-n2cnnn2)c1	none
COC(=O)c1c(NC(=O)c2cccnc2)sc(C(=O)N(C)C)c1C	none
CCn1c(=N)c(C(N)=O)cc2c(=O)n3cccc(C)c3nc21	VIM-2 inhibitor 7.9
O=C1COc2ccc(C(=O)CSc3nnc(-c4cccs4)n3Cc3ccccc3)cc2N1	VIM-2 inhibitor 9.3
Cc1cccn2c(=O)c3cc(C(=O)NCc4ccco4)c(=N)n(CCc4ccccc4)c3nc12	none
COc1cc(-c2cc(=O)c3c(O)cc(O)cc3o2)ccc1O	none
O=C(O)CN1CCCC1=Nc1ccccc1	IMP-1 inh 4.8
C#CCOCCOCCOCCNc1nc(N2CCN(C(=O)[C@H](Cc3ccc(O)cc3)n3cc([C@@H](N)CC(C)C)nn3)CC2)nc(N2CCN(C(=O)[C@H](Cc3cc4ccccc4[nH]3)n3cc([C@@H](N)CC(C)C)nn3)CC2)n1	FID counter 37.0
CC(C)OC(=O)c1c(NC(=O)C2CC=CCC2C(=O)O)sc2c1CCCCC2 (configuration not stated)	none
O=C(OC1CCCCC1)c1ccc2c(c1)C1C=CCC1C(C(=O)O)N2 (configuration not stated)	HCV NS3 hel inh 40.1
Cn1nc(C(F)(F)F)c(-c2ccc(Br)cc2)c1NC(=O)c1nccnc1C(=O)O	none
COc1ccc(Nc2nc(C)nc3c2nnn3Cc2ccccc2Cl)c(OC)c1	none
CN1CCN(C(=O)c2ccccc2NC(=O)c2sc3ccccc3c2Cl)CC1	none
COc1cc(/C=C(\C#N)C(=O)c2c[nH]c3ccccc23)cc(OC)c1O	IMP-1 inh 4.8
Cc1c(N2C(=O)/C(=C\c3ccccc3O)SC2=S)c(=O)n(-c2ccccc2)n1C	none
COC(=O)c1c(NC(=O)c2ccco2)sc(C(=O)N(C)C)c1C	VIM-2 inhibitor 12.1
NC(=O)c1c(NC(=O)C2CC=CCC2C(=O)O)sc2c1CCCCC2 (configuration not stated)	IMP-1 inh 5.7
CCOc1ccc(NC(=O)CCCN2C(=O)C(c3ccccc3)Oc3cccnc32)cc1 (configuration not stated)	none
Cn1c(=O)cc2c3c(c(N4CCCCC4)ccc31)C(=O)c1ccccc1-2	VIM-2 inhibitor 10.4
O=C(O)c1ccc2c(c1)C(=O)/C(=C/c1ccccc1)C2=O	none
Cc1cc(C)c2cc(C(=O)N3CCC(N4CCCCC4)CC3)[nH]c2c1	none
CCCn1c(CN2CCN(C(=O)OCC)CC2)nc2c1c(=O)n(C)c(=O)n2C	none
CC(C)=C1C2CCC1C(C(=O)Nc1cc(C)cc(C)c1)C2C(=O)O (configuration not stated)	VIM-2 inhibitor 9.4
O=C(OCC(=O)c1c[nH]c2ccccc12)c1cc2ccccc2cc1O	none
COc1ccc([N+](=O)[O-])cc1NC(=O)c1ccc(-n2nc(C)cc2C)cc1	none
O=C(O)C1C2CCC(CC2)C1C(=O)N1CCN(Cc2ccc(F)cc2)CC1 (configuration not stated)	IMP-1 inh 15.2
COC(=O)c1ccc(NC(=S)Nc2ccc3ccccc3c2)cc1	IMP-1 inh 5.2
CC(C)CCN1C(=O)c2ccc(C(=O)Nc3ccc(Br)cc3C(=O)O)cc2C1=O	none
CN(C(=O)C1CCC(=O)N(CCc2ccc(Cl)cc2)C1)C1CCOCC1 (configuration not stated)	none
CC[C@H](C)[C@@H](CN[C@H](CCCCNC)CNC)NCC1CCCC1	VIM-2 inhibitor 12.0
S=c1[nH]nc(CCc2nc3ccccc3[nH]2)n1-c1cccc(Cl)c1	VIM-2 inhibitor 7.7
CCn1ccc(C(=O)N2CCN(c3ncccn3)CC2)n1	none
O=C(Nc1ccc(-c2nc3ccccc3[nH]2)cc1)c1ccc2c(c1)OCO2	IMP-1 inh 28.1
CCCC[C@@H](CN[C@H](C)CNC)NCC1CCC(C(C)(C)C)CC1 (some centres not stated)	none
O=C(O)[C@@H]1CSC2c3ccccc3C(=O)N21 (some centres not stated)	IMP-1 inh 25.3
CCOC(=O)C1CCN(C2=NC(=O)/C(=C/c3ccc(Cl)cc3)S2)CC1	IMP-1 inh 4.9
CCOc1ccc(S(=O)(=O)N2CCC(C(=O)NCc3ccccn3)CC2)cc1C	none
O=C(CNCC1CCCCC1)Nc1ccc(OC(F)(F)F)cc1	none
C#CCOCCOCCOCCNc1nc(N2CCN(C(=O)[C@H]([C@@H](C)CC)n3cc([C@@H](N)CC(C)C)nn3)CC2)nc(N2CCN(C(=O)[C@H](Cc3cc4ccccc4[nH]3)n3cc([C@@H](N)Cc4ccc(O)cc4)nn3)CC2)n1	FID counter 44.0
CCOc1ccc(-c2nc(CN3CCCC(C(=O)N4CCOCC4)C3)c(C)o2)cc1 (configuration not stated)	none
Cc1nc(-c2ccc([N+](=O)[O-])cc2)nc2[nH]ccc(=O)c12	VIM-2 inhibitor 9.7
CCOC(=O)c1ccc(N2C=C(C(=O)OC)C(c3cccc(O)c3)C(C(=O)OC)=C2)cc1	none
COc1cccc(/C=C2\SC(=S)N(CCC(=O)NC3C=CS(=O)(=O)C3)C2=O)c1 (configuration not stated)	IMP-1 inh 8.2

Screens deposited in PubChem by The Scripps Research Institute Molecular Screening Center.
